# Experimental data published in ChEMBL document CHEMBL1649579, “A novel tryptophanyl-tRNA synthetase gene confers high-level resistance to indolmycin” (2009).
# Experiments:
# Assay type in all cases: functional
# [1] = tested on: Streptomyces coelicolor; test: Ratio of MIC for Streptomyces coelicolor B725 harboring trpRS2 L9F/Q13K mutant ORF to MIC for Streptomyces coelicolor B725
# Method in brief: (§1)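 Fold increase is the indolmycin MIC of each construct-bearing B725 strain (ermE* promoter) divided by the MIC of the parent trpRS1-null B725. Both MICs come from Difco nutrient agar plates containing indolmycin, read for growth after 2 days at 30C.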
# [2] = tested on: Streptomyces coelicolor; test: Antimicrobial activity against Streptomyces coelicolor B725 harboring trpRS2 L9F/Q13K mutant ORF after 48 hrs; details: B725, 48 h
# Method in brief: (§2)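 Agar MIC in S. coelicolor trpRS1-null strain B725. Each ORF is cloned into pIJ10257 under the constitutive ermE* promoter for equalized expression. Growth is on Difco nutrient agar with indolmycin at the indicated concentrations, 30C, 48 h. MIC is the concentration that inhibits growth.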
# [3] = tested on: Streptomyces coelicolor; test: Antimicrobial activity against Streptomyces coelicolor B725 harboring trpRS2 C(-17)A/L9F locus after 48 hrs; details: B725, 48 h
# Method in brief: (§3)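 Agar MIC in trpRS1-null S. coelicolor B725 carrying the trpRS2 locus (93 nt upstream to 96 nt downstream of the ORF, with or without point mutations) […]. Plates are Difco nutrient agar with indicated indolmycin levels, read for growth after 48 h at 30C.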
# [4] = tested on: Streptomyces coelicolor; test: Antimicrobial activity against Streptomyces coelicolor B725 harboring trpRS2 L9F mutant ORF after 48 hrs; details: B725, 48 h; method in brief: as §2
# [5] = tested on: Streptomyces griseus; test: Antimicrobial activity against Streptomyces griseus after 48 hrs
# Method in brief: (§4)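 Indolmycin MIC on Difco nutrient agar containing the indicated indolmycin concentrations. Spores are grown at 30C for 48 h. MIC is the lowest indolmycin concentration that prevents growth after 2 days.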
# [6] = tested on: Streptomyces coelicolor; test: Ratio of MIC for Streptomyces coelicolor B725 harboring trpRS2 L9F mutant ORF to MIC for Streptomyces coelicolor B725; method in brief: as §1
# [7] = tested on: Streptomyces coelicolor; test: Antimicrobial activity against trpRS1 deficient Streptomyces coelicolor B725 after 48 hrs; details: B725, 48 h; method in brief: as §4
# [8] = tested on: Streptomyces coelicolor; test: Antimicrobial activity against Streptomyces coelicolor B725 harboring trpRS2 H48Q mutant ORF after 48 hrs; details: B725, 48 h; method in brief: as §2
# [9] = tested on: Streptomyces coelicolor; test: Ratio of MIC for Streptomyces coelicolor B725 harboring trpRS2 G(-13)T locus to MIC for Streptomyces coelicolor B725; method in brief: as §1
# [10] = tested on: Streptomyces coelicolor; test: Antimicrobial activity against Streptomyces coelicolor B725 harboring trpRS2 Q13K mutant ORF after 48 hrs; details: B725, 48 h; method in brief: as §2
# [11] = tested on: Streptomyces coelicolor; test: Ratio of MIC for Streptomyces coelicolor B725 harboring trpRS2 L9F/H48Q mutant ORF to MIC for Streptomyces coelicolor B725; method in brief: as §1
# [12] = tested on: Streptomyces coelicolor; test: Antimicrobial activity against Streptomyces coelicolor B725 harboring trpRS2 locus after 48 hrs; details: B725, 48 h; method in brief: as §3
# [13] = tested on: Streptomyces coelicolor; test: Antimicrobial activity against Streptomyces coelicolor B725 harboring trpRS2 G(-13)T/H48Q locus after 48 hrs; details: B725, 48 h; method in brief: as §3
# [14] = tested on: Streptomyces coelicolor; test: Antimicrobial activity against Streptomyces coelicolor B725 harboring trpRS2 L9F/H48Q mutant ORF after 48 hrs; details: B725, 48 h; method in brief: as §2
# [15] = tested on: Streptomyces coelicolor; test: Antimicrobial activity against Streptomyces coelicolor B725 harboring trpRS2 G(-13)T/L9F locus after 48 hrs; details: B725, 48 h; method in brief: as §3
# [16] = tested on: Streptomyces coelicolor; test: Antimicrobial activity against Streptomyces coelicolor B725 harboring trpRS1 ORF after 48 hrs; details: B725, 48 h; method in brief: as §2
# [17] = tested on: Streptomyces avermitilis; test: Antimicrobial activity against Streptomyces avermitilis harboring trpRS1 homolog after 48 hrs; method in brief: as §4
# [18] = tested on: Streptomyces coelicolor; test: Ratio of MIC for Streptomyces coelicolor B725 harboring trpRS2 G(-13)T/H48Q locus to MIC for Streptomyces coelicolor B725; method in brief: as §1
# [19] = tested on: Streptomyces coelicolor; test: Antimicrobial activity against Streptomyces coelicolor B725 harboring trpRS2 H48N mutant ORF after 48 hrs; details: B725, 48 h; method in brief: as §2
# [20] = tested on: Streptomyces coelicolor; test: Ratio of MIC for Streptomyces coelicolor B725 harboring trpRS2 ORF to MIC for Streptomyces coelicolor B725; method in brief: as §1
# [21] = tested on: Streptomyces coelicolor; test: Ratio of MIC for Streptomyces coelicolor B725 harboring trpRS2 locus to MIC for Streptomyces coelicolor B725; method in brief: as §1
# [22] = tested on: Streptomyces coelicolor; test: Ratio of MIC for Streptomyces coelicolor B725 harboring trpRS2 Q13K mutant ORF to MIC for Streptomyces coelicolor B725; method in brief: as §1
# [23] = tested on: Streptomyces coelicolor; test: Antimicrobial activity against Streptomyces coelicolor B725 harboring trpRS2 ORF after 48 hrs; details: B725, 48 h; method in brief: as §2
# [24] = tested on: Streptomyces coelicolor; test: Antimicrobial activity against Streptomyces coelicolor B725 harboring trpRS2 C(-17)A locus after 48 hrs; details: B725, 48 h; method in brief: as §3
# [25] = tested on: Streptomyces coelicolor; test: Ratio of MIC for Streptomyces coelicolor B725 harboring trpRS2 G(-13)T/L9F locus to MIC for Streptomyces coelicolor B725; method in brief: as §1
# [26] = tested on: Streptomyces coelicolor; test: Ratio of MIC for Streptomyces coelicolor B725 harboring trpRS2 C(-17)A/H48Q locus to MIC for Streptomyces coelicolor B725; method in brief: as §1
# [27] = tested on: Streptomyces coelicolor; test: Ratio of MIC for Streptomyces coelicolor B725 harboring trpRS2 C(-17)A/L9F locus to MIC for Streptomyces coelicolor B725; method in brief: as §1
# [28] = tested on: Streptomyces coelicolor; test: Ratio of MIC for Streptomyces coelicolor B725 overexpressing tryptophanyl-tRNA synthetase gene to MIC for Streptomyces coelicolor B725; method in brief: as §1
# [29] = tested on: Streptomyces coelicolor; test: Ratio of MIC for Streptomyces coelicolor B725 harboring trpRS2 H48Q mutant ORF to MIC for Streptomyces coelicolor B725; method in brief: as §1
# [30] = tested on: Streptomyces coelicolor; test: Antimicrobial activity against Streptomyces coelicolor B725 harboring trpRS2 C(-17)A/H48Q locus after 48 hrs; details: B725, 48 h; method in brief: as §3
# [31] = tested on: Streptomyces coelicolor; test: Antimicrobial activity against wild-type Streptomyces coelicolor after 48 hrs; method in brief: as §4
# [32] = tested on: Streptomyces coelicolor; test: Antimicrobial activity against Streptomyces coelicolor B725 harboring trpRS2 G(-13)T locus after 48 hrs; details: B725, 48 h; method in brief: as §3
# [33] = tested on: Streptomyces coelicolor; test: Ratio of MIC for Streptomyces coelicolor B725 harboring trpRS2 H48N mutant ORF to MIC for Streptomyces coelicolor B725; method in brief: as §1
# [34] = tested on: Streptomyces coelicolor; test: Ratio of MIC for Streptomyces coelicolor B725 harboring trpRS2 C(-17)A locus to MIC for Streptomyces coelicolor B725; method in brief: as §1
smiles,measurement,setting,value
CNC1=NC(=O)[C@H]([C@H](C)c2c[nH]c3ccccc23)O1 [INDOMYCIN],fold change (FC),[1],32
same,MIC,[2],8 µg/mL
same,MIC,[3],5 µg/mL
same,MIC,[4],5 µg/mL
same,MIC,[5],15 µg/mL
same,fold change (FC),[6],20
same,MIC,[7],0.25 µg/mL
same,MIC,[8],> 75 µg/mL
same,fold change (FC),[9],20
same,MIC,[10],3 µg/mL
same,fold change (FC),[11],>300
same,MIC,[12],0.25 µg/mL
same,MIC,[13],> 75 µg/mL
same,MIC,[14],> 75 µg/mL
same,MIC,[15],12 µg/mL
same,MIC,[16],10 µg/mL
same,MIC,[17],5 µg/mL
same,fold change (FC),[18],>300
same,MIC,[19],> 75 µg/mL
same,fold change (FC),[20],1
same,fold change (FC),[21],1
same,fold change (FC),[22],12
same,MIC,[23],0.25 µg/mL
same,MIC,[24],2 µg/mL
same,fold change (FC),[25],48
same,fold change (FC),[26],>300
same,fold change (FC),[27],20
same,fold change (FC),[28],60
same,fold change (FC),[29],>300
same,MIC,[30],> 75 µg/mL
same,MIC,[31],> 150 µg/mL
same,MIC,[32],5 µg/mL
same,fold change (FC),[33],>300
same,fold change (FC),[34],8
